Test results published in ChEMBL document CHEMBL3414459, “Phenolic thio- and selenosemicarbazones as multi-target drugs” (Eur J Med Chem, 2015).
pEC50, pKi: −log10 of the molar value. The source made the active and inactive calls. No cut-off for these calls is given here.

Tests used:
[1] = system: Saccharomyces bayanus; assay: Un-competitive inhibition of baker's yeast alpha-glucosidase using p-nitrophenyl-alpha-D-glucopyranoside substrate assessed as reduction in p-nitrophenolate formation by Lineweaver-Burk plot
Outline: (§1)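 Same α-glucosidase conditions: pH 6.8 phosphate buffer, 25 °C, A400 for p-nitrophenolate, 5% DMSO. Done for inhibitors exceeding 50% inhibition at 500 µM. Rates measured at 5 substrate concentrations from 0.25 to 4.0 K_m, each at a fixed inhibitor concentration, using 2–3 inhibitor concentrations. Lineweaver–Burk double reciprocal plots gave the inhibition mode and constants K_ia (E) and K_ib (ES).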

[2] = system: A549; assay: Antiproliferative activity against human A549 cells after 48 hrs by sulforhodamine B assay; assay type: functional; details: A549, 48 h
Outline: (§2)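 Exponentially growing cells trypsinized into penicillin/streptomycin medium, >97% viable by trypan blue. Seeded per well: 10,000 (A549, HBL-100, HeLa, SW1573), 15,000 (T-47D), 20,000 (WiDr). Treatment began day 1, DMSO stocks 40 mM, 0.25% DMSO as control, triplicate, 48 h. Cells fixed with cold TCA 60 min at 4 °C, SRB stained, OD492 read, medium background subtracted.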

[3] = system: SW1573; assay: Antiproliferative activity against human SW1573 cells after 48 hrs by sulforhodamine B assay; assay type: functional; details: SW1573, 48 h; outline: as §2
[4] = Inhibition of baker's yeast alpha-glucosidase using p-nitrophenyl-alpha-D-glucopyranoside substrate assessed as inhibition constant for enzyme-substrate-compound binding by measuring reduction in p-nitrophenolate formation; outline: as §1
[5] = Inhibition of baker's yeast alpha-glucosidase using p-nitrophenyl-alpha-D-glucopyranoside substrate assessed as reduction in p-nitrophenolate formation at 500 uM; details: Saccharomyces bayanus
Outline: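 α-Glucosidase in 0.1 M phosphate buffer pH 6.8 with p-nitrophenyl-α-D-glucopyranoside at K_M (250 µM; K_M 0.25 mM). Inhibitor at 500 µM final or DMSO, DMSO 5% v/v.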

[6] = Antioxidant activity assessed as H2O2 scavenging activity at 100 uM incubated for 20 mins by phenol red based assay; assay type: physicochemical
Outline: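 Compound at 100 µM final, or DMSO control, in 0.1 M phosphate buffer pH 7.4 with H2O2 and 0.1 M NaCl, incubated in the dark at 37 °C for 20 min. Phenol red (0.2 mg/mL) and horseradish peroxidase (0.1 mg/mL) added, 15 min at 37 °C. NaOH added, 10 min at rt, A610 read. % reduction = (A_control − A_sample)/A_control × 100.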

[7] = system: T47D; assay: Potency index, ratio of GI50 for cisplatin to GI50 for compound against human T47D cells after 48 hrs by sulforhodamine B assay; assay type: functional
[8] = system: T47D; assay: Potency index, ratio of GI50 for 5-fluorouracil to GI50 for compound against human T47D cells after 48 hrs by sulforhodamine B assay; assay type: functional
[9] = Antiproliferative activity against human HBL100 cells after 48 hrs by sulforhodamine B assay; assay type: functional; details: HBL-100, 48 h; outline: as §2
[10] = Antioxidant activity assessed as DPPH free radical scavenging activity incubated for 30 mins; assay type: physicochemical
Outline: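 DPPH in HPLC-grade solvent mixed with compound in DMSO at 7 concentrations, or with DMSO alone as control. Kept in the dark at rt for 30 min, then A515 read against a blank. % DPPH remaining = A_sample/A_control × 100, plotted against concentration; EC50 taken from the straight line. Triplicate.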

[11] = system: HeLa; assay: Antiproliferative activity against human HeLa cells after 48 hrs by sulforhodamine B assay; assay type: functional; outline: as §2
[12] = system: T47D; assay: Antiproliferative activity against human T47D cells after 48 hrs by sulforhodamine B assay; assay type: functional; outline: as §2
[13] = system: WiDr; assay: Potency index, ratio of GI50 for cisplatin to GI50 for compound against human WiDr cells after 48 hrs by sulforhodamine B assay; assay type: functional
[14] = Antioxidant activity assessed as inhibition of the lipid peroxidation at 0.74 mM incubated for 24 hrs by ferric thiocyanate method; assay type: physicochemical; details: 740 µM
Outline: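 Ferric thiocyanate method at 0.74 mM. 10.0 mM DMSO stock combined with methanolic linoleic acid in 0.2 M phosphate buffer pH 7.0. AAPH added, then 24 h at 50 °C in the dark; DMSO served as control. An aliquot was diluted in H2O–DMSO with NH4SCN and FeCl2 in HCl. After 3 min at rt, A546 read. % inhibition relative to control.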

[15] = system: WiDr; assay: Potency index, ratio of GI50 for 5-fluorouracil to GI50 for compound against human WiDr cells after 48 hrs by sulforhodamine B assay; assay type: functional
[16] = system: HeLa; assay: Potency index, ratio of GI50 for 5-fluorouracil to GI50 for compound against human HeLa cells after 48 hrs by sulforhodamine B assay; assay type: functional
[17] = system: WiDr; assay: Antiproliferative activity against human WiDr cells after 48 hrs by sulforhodamine B assay; assay type: functional; outline: as §2

## Oc1ccc(/C=N/NC(=[Se])Nc2cccc3ccccc23)cc1
[1]
  inhibition: Active
[2]
  GI50: 1300 nM
[3]
  GI50: 2300 nM
[4]
  pKi: 4.23
[5]
  inhibition: 100%
[6]
  inhibition (INH): 53.1%
[7]
  RatioGI50: 6
[8]
  RatioGI50: 19
[9]
  GI50: 2100 nM
[10]
  pEC50: 4.66
[11]
  GI50: 2200 nM
[12]
  GI50: 2500 nM
[13]
  RatioGI50: 11
[14]
  inhibition (INH): 23.3%
[15]
  RatioGI50: 21
[16]
  RatioGI50: 6.5
[17]
  GI50: 2300 nM
